Published values of several laboratories.

Structure (SMILES) | test system | conditions | Cmax
CCCCCn1nc(C(=O)Nc2cccc3ccccc23)c2ccccc21 | male Long-Evans rat, plasma | intraperitoneal, 3 mg/kg | 213 ng/mL
CCCCCCCC(=O)N[C@@H](CCCCN)C(=O)N[C@@H](CCCCN)C(=O)N[C@@H](C)C(=O)N[C@@H](CC(C)C)C(=O)N[C@@H](CCCCN)C(=O)N[C@@H](CC(C)C)C(=O)N[C@@H](C)C(=O)N[C@@H](CCCCN)C(=O)N[C@@H](CCCCN)C(=O)N1CCC[C@H]1C(=O)N[C@@H](CC(C)C)C(=O)N[C@@H](CCCCN)C(=O)N[C@@H](CC(C)C)C(=O)N[C@@H](CC(C)C)C(=O)N[C@@H](CCCCN)C(N)=O | male Sprague-Dawley rat, blood | intravenous, 3 mg/kg, infusion | 273 ng/mL
CCCCCn1cc(C(=O)Nc2cccc3ccccc23)c2ccccc21 | male Long-Evans rat, plasma | intraperitoneal, 3 mg/kg | 296 ng/mL
Cc1ncc(C)n2nc(/C=C/c3nc(N4CCCC4)cc(N4CCOCC4)n3)nc12 | male Sprague-Dawley rat, plasma | oral, 0.3 mg/kg | 36 nM
COc1ncccc1-c1cnn2ccc(N3CCN(C(=O)OC(C)C)CC3)nc12 | rat, plasma | oral, 10 mg/kg | 3100 nM
[2H]C([2H])(c1cc(F)c(F)cc1F)n1c(=O)n(Cc2ncn(C)n2)c(=O)[nH]/c1=N\c1cc2cn(C)nc2cc1Cl | male Sprague-Dawley rat, plasma | intravenous, 5 mg/kg | 25200 ng/mL
N=c1c2c(-c3ccccc3)c(-c3ccccc3)n(Cc3ccccc3)c2ncn1[C@H]1CC[C@H](O)CC1 | male Sprague-Dawley rat, plasma | oral, 2 mg/kg, single dose | 133 ng/mL
CCC[C@@](N)(CO)CCc1ccc(OCCCCCC(C)C)cc1 | rat, plasma | oral, 100 mg/kg | 1030 nM
C#Cc1ccc2c(c1)C(c1ccccn1)=NCc1c(-c3cnco3)ncn1-2 | rat, plasma | oral, 2 mg/kg | 395 nM
O=C(Nc1cccnn1)N1CCN([C@@H]2CCOc3cc(C(F)(F)F)ccc32)CC1 | male Sprague-Dawley rat, plasma | oral, 3 mg/kg | 1520 nM
COC(=O)C(NC(=O)c1cn(CCCCCF)c2ccccc12)C(C)(C)C (stereo not drawn) | male Sprague-Dawley rat, plasma | subcutaneous, 50 µg/kg | 1.72 ng/mL
Cl.Cl.O=C(CCN1CCCCC1)c1ccc(-c2ccc(C(=O)CCN3CCCCC3)cc2)cc1 | Sprague-Dawley rat, plasma | intravenous, 5 mg/kg | 725 ng/mL
COc1ccc2c3c1O[C@H]1C[C@@H](OC(=O)c4ccccc4)C=C[C@@]31CCN(C)C2 | rat, brain | intravenous, 5 mg/kg | 13600 ng/g
[2H]C([2H])([2H])n1cc2cc(Nc3nc(=O)n(Cc4ncn(C)n4)c(=O)n3Cc3cc(F)c(F)cc3F)c(Cl)cc2n1 | male Sprague-Dawley rat, plasma | intravenous, 5 mg/kg | 23900 ng/mL
O=C([O-])C(=O)[O-].[NH-][C@@H]1CCCC[C@H]1[NH-].[Pt+4] (relative stereo) | rat, plasma | intravenous, 5 mg/kg | 2450 ng/mL
